ChEMBL document CHEMBL5532752, “Integrating a quinone substructure into histone deacetylase inhibitors to cope with Alzheimer's disease and cancer” (RSC Med Chem, 2024)
Active and inactive are the calls of the source. The rule behind the calls is not given here.

Key:
Neurosphere [1] = test: Neuroprotective activity against C57BL/6N mouse neurosphere assessed as increase in NPCs spontaneous differentiation by measuring increase in DCX-positive cells at 2.5 to 5 uM measured after 7 days by immunofluorescence analysis; type: functional, cell-based; settings: dose 2.5-5 µM, time 7.0 day
In short: (§1)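 Thirty 7-day neurospheres plated on Matrigel-coated coverslips with 2.5 or 5 μM compound or DMSO, differentiated 7 days, fixed in 4% PFA, immunostained for Nestin, DCX, Olig2 or GFAP with Alexa 555 secondaries, DAPI counterstain. Intensity index = marker-positive intensity / total DAPI intensity; mean ± SD of 3 fields per condition.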

Neurosphere [2] = test: Neuroprotective activity against C57BL/6N mouse neurosphere assessed as increase in NPCs spontaneous differentiation by measuring GFAP-positive cells at 2.5 to 5 uM measured after 7 days by immunofluorescence analysis; type: functional, tissue-based; settings: dose 2.5-5 µM, time 7.0 day; in short: as §1
SH-SY5Y [3] = test: Potentiation of H2O2-induced cytotoxicity in human SH-SY5Y cells assessed as cell viability at 50 uM pretreated for 24 hrs followed by incubation for 1 hr with H2O2 and incubated in drug-free medium for 22 hrs by MUH reagent based spectrophotometric analysis (reference value: 50.8%); type: functional; settings: time 25 hrs, read-out: Activity
Neurosphere [4] = test: Neuroprotective activity against C57BL/6N mouse neurosphere assessed as increase in NPC proliferation by measuring increase in neurospheres number at 2.5 to 5 uM measured after 7 days by bright field microscopy; type: functional, tissue-based; settings: dose 2.5-5 µM, time 7.0 day
In short: (§2)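 Neurospheres from sub-ventricular zone of 8-month-old male C57BL/6N mice, dissociated with Accutase, plated as single cells 5 × 10³/well in suspension in EGF/FGF2/N2/B27 medium with 2.5–50 μM compound or DMSO for 7 days. Daily brightfield live imaging; sphere count and total area per image, aggregates >400 μm² only.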

[5] = Cytotoxicity against human HepG2 cells assessed as reduction in cell viability incubated for 24 hrs by MTT assay; type: toxicity, cell-based
In short: (§3)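 HepG2 in MEM with 10% FBS, plated 1.5 × 10⁴ cells/well; after 24 h exposed to 0.010–100 μM compound or vehicle for 24 h. MTT (0.2 mg/mL in PBS) for 2 h at 37 °C, formazan dissolved in DMSO, absorbance at 570 nm. Viability relative to vehicle controls, mean ± SD, n = 4.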

Neurosphere [6] = test: Neuroprotective activity against C57BL/6N mouse neurosphere assessed as effect on neurospheres size at 2.5 to 5 uM measured after 7 days by bright field microscopy; type: functional, tissue-based; settings: dose 2.5-5 µM, time 7.0 day; in short: as §2
Neurosphere [7] = test: Neuroprotective activity against C57BL/6N mouse neurosphere assessed as increase in NPCs spontaneous differentiation by measuring Olig2-positive cells at 2.5 to 5 uM measured after 7 days by immunofluorescence analysis; type: functional, tissue-based; settings: dose 2.5-5 µM, time 7.0 day; in short: as §1
HepG2 = test: Cytotoxicity against human HepG2 cells assessed as cell viability upto 10 uM incubated for 24 hrs by MTT assay; type: toxicity, cell-based; settings: hepg2, 24 h; in short: as §3
Neurosphere [8] = test: Neuroprotective activity against C57BL/6N mouse neurosphere assessed as increase in NPCs spontaneous differentiation by measuring decrease in Nestin-positive cells at 2.5 to 5 uM measured after 7 days by immunofluorescence analysis; type: functional, cell-based; settings: dose 2.5-5 µM, time 7.0 day; in short: as §1
SH-SY5Y [9] = test: Neuroprotective activity against H2O2-induced cytotoxicity in human SH-SY5Y cells assessed as increase in cell viability at 1 to 50 uM pretreated for 24 hrs followed by incubation for 1 hr with H2O2 and incubated in drug-free medium for 22 hrs by MUH reagent based spectrophotometric analysis; type: functional; settings: dose 1-50 µM, time 25.0 hrs
In short: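 SH-SY5Y pretreated 24 h with 1, 10 or 50 μM compound, exposed 1 h to H2O2, then 22 h recovery in drug-free complete medium. H2O2 level printed as 300 μM in methods but 600 μM in figure legend. Viability by MUH fluorescence (ex 330/em 450 nm) vs untreated cells; one-way ANOVA, Tukey.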

SH-SY5Y [10] = test: Induction of apoptosis in human SH-SY5Y cells assessed as increase in caspase-3 activity at 10 uM incubated for 72 hrs by colorimetric assay relative to control; type: functional
In short: (§4)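 Cells treated 72 h, collected, PBS-rinsed, lysed on ice 10 min; protein quantified by Bradford. Lysates incubated 2 h at 37 °C with 2× reaction buffer containing 10 mM dithiothreitol and DEVD-pNA caspase-3 substrate. Free pNA read by absorbance at 405 nm; activity expressed as fold over untreated cells. At least 3 independent experiments.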

SH-SY5Y [11] = test: Induction of apoptosis in human SH-SY5Y cells assessed as increase in PARP cleavage by measuring decrease in PARP protein expression at 1 uM incubated for 72 hrs by flow cytometry relative to control; type: functional; design: scale not given: the % may be the effect or the level left
In short: (§5)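 SH-SY5Y cells, cultured in DMEM with 10% FBS at 37 °C and 5% CO2, were treated for 72 h. Cells were fixed in 4% paraformaldehyde and permeabilized with 90% cold methanol. They were stained with anti-PARP (1:100) and then an Alexa Fluor 488 secondary (1:200). Mean fluorescence intensity was read by flow cytometry and expressed as fold change versus control cells.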

SH-SY5Y [12] = test: Cytotoxicity against human SH-SY5Y cells assessed as reduction in cell viability at 10 uM pretreated with antioxidant, NAC for 1 hr followed by incubation with drug for 24 hrs by MUH reagent based spectrophotometric analysis; type: functional
In short: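 SH-SY5Y pretreated 1 h with 2 mM NAC, then exposed to compound at 1 or 10 μM for 24 h. Viability read by MUH hydrolysis (0.01 mg/mL, 30 min, 37 °C; ex 330/em 450 nm) as percent of untreated cells; two-way ANOVA with Tukey post hoc.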

SH-SY5Y [13] = test: Induction of cell cycle arrest in human SH-SY5Y cells assessed as proportion of cells at sub-G1 phase at 1 uM incubated for 72 hrs by propidium iodide staining based flow cytometry (reference value: 5.56%)
SH-SY5Y [14] = test: Cytotoxicity against human SH-SY5Y cells assessed as reduction in cell viability pretreated with SFN followed by compound treatment by MUH reagent based spectrophotometric analysis; type: functional
SH-SY5Y [15] = test: Induction of apoptosis in human SH-SY5Y cells assessed as increase in PARP cleavage by measuring decrease in PARP protein expression at 10 uM incubated for 72 hrs by flow cytometry relative to control; type: functional; design: scale not given: the % may be the effect or the level left; in short: as §5
SH-SY5Y [16] = test: Induction of apoptosis in human SH-SY5Y cells assessed as increase in caspase-3 activity at 1 uM incubated for 72 hrs by colorimetric assay relative to control; type: functional; in short: as §4
SH-SY5Y [17] = test: Induction of cell cycle arrest in human SH-SY5Y cells assessed as accumulation of cells at sub-G1 phase at 1 to 10 uM incubated for 72 hrs by propidium iodide staining based flow cytometry; type: functional; settings: dose 1-10 µM
In short: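 SH-SY5Y exposed to 1 or 10 μM for 72 h, collected, fixed in 70% ice-cold ethanol, stained with propidium iodide-containing cell-cycle reagent 30 min in the dark at room temperature, and analysed by flow cytometry for G0/G1, S, G2/M and sub-G1 fractions; one-way ANOVA, Bonferroni.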

SH-SY5Y [18] = test: Induction of cell cycle arrest in human SH-SY5Y cells assessed as proportion of cells at sub-G1 phase at 10 uM incubated for 72 hrs by propidium iodide staining based flow cytometry (reference value: 5.56%)

| SMILES | Activity (Neurosphere [1]) | Activity (Neurosphere [2]) | viability at 50 µM (SH-SY5Y [3]) | Activity (Neurosphere [4]) | IC50 at 24 h [5] | Activity (Neurosphere [6]) | Activity (Neurosphere [7]) | Activity (HepG2) | Activity (Neurosphere [8]) | Activity (SH-SY5Y [9]) | fold change (FC) (SH-SY5Y [10]) | Activity (SH-SY5Y [11]) | Activity (SH-SY5Y [12]) | Activity (SH-SY5Y [13]) | Activity (SH-SY5Y [14]) | Activity (SH-SY5Y [15]) | fold change (FC) (SH-SY5Y [16]) | Activity (SH-SY5Y [17]) | Activity (SH-SY5Y [18]) |
| --- | --- | --- | --- | --- | --- | --- | --- | --- | --- | --- | --- | --- | --- | --- | --- | --- | --- | --- | --- |
| CC1=C(NCCCCNC(=O)CS)C(=O)c2ccccc2C1=O | Active | inactive | 28.2% | Active | 25.5 µM | inactive | inactive | Non-Toxic | Active | inactive | – | – | – | – | – | – | – | – | – |
| CC1=C(NCc2ccc(C(=O)Nc3ccccc3N)cc2)C(=O)c2ccccc2C1=O | – | – | – | – | – | – | – | – | – | – | 1.7 | 44.81% | Active | 28.03% | Active | 56.81% | 1.2 | Active | 42.32% |
